According to ChEMBL document CHEMBL1795330, “Dual IGF-1R/SRC inhibitors based on a N'-aroyl-2-(1H-indol-3-yl)-2-oxoacetohydrazide structure” (Eur J Med Chem, 2011):

Key:
[1] = target: Hepatocyte growth factor receptor (Homo sapiens, UniProt P08581); assay: Inhibition of c-MET assessed as incorporation of p33 using [gammaP33]-ATP by microplate scintillation counting
Outline: (§1)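 Compound added in 10% DMSO. Incubated 80 min at 30 °C, stopped with 2% phosphoric acid, washed with 0.9% NaCl, 33P incorporation counted by scintillation. Activity normalised to no-enzyme and no-inhibitor controls; plates repeated if Z′ < 0.4.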

[2] = target: Insulin-like growth factor 1 receptor (Homo sapiens, UniProt P08069); assay: Inhibition of IGF-1R assessed as incorporation of p33 using [gammaP33]-ATP by microplate scintillation counting; outline: as §1
[3] = target: Proto-oncogene tyrosine-protein kinase Src (Homo sapiens, UniProt P12931); assay: Inhibition of SRC assessed as incorporation of p33 using [gammaP33]-ATP by microplate scintillation counting; outline: as §1
[4] = system: A549; assay: Antiproliferative activity against human A549 cells at 10 uM after 48 hrs by sulforhodamine B assay relative to control; type: functional; conditions: A549, 48 h
Outline: (§2)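 NCI cell-line screen: cells plated at 5000–40,000/well in medium with 5% foetal bovine serum and 2 mM L-glutamine, preincubated 24 h at 37 °C, 5% CO2. Time-zero plates fixed with TCA at drug addition. Compound from DMSO stock added; 48 h exposure. Cells fixed in situ with cold TCA, stained with 0.4% sulforhodamine B in 1% acetic acid, absorbance 515 nm; growth expressed relative to untreated controls (100%).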

[5] = system: NCI-H522; assay: Antiproliferative activity against human NCI-H522 at 10 uM after 48 hrs by sulforhodamine B assay relative to control; type: functional; conditions: NCI-H522, 48 h; outline: as §2
[6] = system: OVCAR-8; assay: Antiproliferative activity against human OVCAR8 at 10 uM after 48 hrs by sulforhodamine B assay relative to control; type: functional; conditions: OVCAR-8, 48 h; outline: as §2

Insulin-like growth factor 1 receptor, sequence (P08069 31-736 limits assumed): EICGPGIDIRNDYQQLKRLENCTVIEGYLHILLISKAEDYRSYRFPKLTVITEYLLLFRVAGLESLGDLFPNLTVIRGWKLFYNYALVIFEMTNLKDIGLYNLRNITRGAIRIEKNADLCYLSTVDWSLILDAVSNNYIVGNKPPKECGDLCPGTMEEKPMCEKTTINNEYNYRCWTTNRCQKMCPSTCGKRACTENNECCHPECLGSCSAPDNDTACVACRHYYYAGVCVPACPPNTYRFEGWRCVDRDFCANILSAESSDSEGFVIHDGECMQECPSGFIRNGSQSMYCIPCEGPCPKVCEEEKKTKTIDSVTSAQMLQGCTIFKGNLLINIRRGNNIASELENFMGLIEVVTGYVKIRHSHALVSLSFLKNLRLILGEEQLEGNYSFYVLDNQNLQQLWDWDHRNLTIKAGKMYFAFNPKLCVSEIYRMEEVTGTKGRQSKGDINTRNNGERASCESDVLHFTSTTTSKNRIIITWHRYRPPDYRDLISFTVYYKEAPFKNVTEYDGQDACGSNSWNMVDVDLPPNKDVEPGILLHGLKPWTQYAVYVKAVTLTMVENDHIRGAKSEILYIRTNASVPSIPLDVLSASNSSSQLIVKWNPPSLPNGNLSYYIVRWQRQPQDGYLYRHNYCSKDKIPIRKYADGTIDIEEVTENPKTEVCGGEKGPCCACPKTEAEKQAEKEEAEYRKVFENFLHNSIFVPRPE
Insulin-like growth factor 1 receptor, sequence (P08069 741-1367 limits assumed): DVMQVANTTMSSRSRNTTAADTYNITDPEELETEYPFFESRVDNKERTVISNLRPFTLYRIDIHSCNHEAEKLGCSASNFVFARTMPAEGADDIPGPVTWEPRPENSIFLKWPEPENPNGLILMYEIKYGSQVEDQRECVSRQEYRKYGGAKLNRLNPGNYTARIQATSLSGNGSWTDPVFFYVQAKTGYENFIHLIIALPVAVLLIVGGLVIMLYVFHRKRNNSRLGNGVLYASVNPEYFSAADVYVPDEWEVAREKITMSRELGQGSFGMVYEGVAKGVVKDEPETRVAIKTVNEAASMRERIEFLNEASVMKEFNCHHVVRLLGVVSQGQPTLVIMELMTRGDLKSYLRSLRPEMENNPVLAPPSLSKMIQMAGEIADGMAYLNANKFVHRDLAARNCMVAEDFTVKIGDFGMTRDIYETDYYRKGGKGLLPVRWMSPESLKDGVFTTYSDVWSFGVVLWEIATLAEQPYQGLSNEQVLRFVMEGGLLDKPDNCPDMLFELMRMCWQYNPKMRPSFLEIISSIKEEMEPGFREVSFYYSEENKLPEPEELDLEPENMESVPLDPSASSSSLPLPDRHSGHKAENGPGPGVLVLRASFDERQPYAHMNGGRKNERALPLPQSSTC
Hepatocyte growth factor receptor, sequence (P08581 whole entry): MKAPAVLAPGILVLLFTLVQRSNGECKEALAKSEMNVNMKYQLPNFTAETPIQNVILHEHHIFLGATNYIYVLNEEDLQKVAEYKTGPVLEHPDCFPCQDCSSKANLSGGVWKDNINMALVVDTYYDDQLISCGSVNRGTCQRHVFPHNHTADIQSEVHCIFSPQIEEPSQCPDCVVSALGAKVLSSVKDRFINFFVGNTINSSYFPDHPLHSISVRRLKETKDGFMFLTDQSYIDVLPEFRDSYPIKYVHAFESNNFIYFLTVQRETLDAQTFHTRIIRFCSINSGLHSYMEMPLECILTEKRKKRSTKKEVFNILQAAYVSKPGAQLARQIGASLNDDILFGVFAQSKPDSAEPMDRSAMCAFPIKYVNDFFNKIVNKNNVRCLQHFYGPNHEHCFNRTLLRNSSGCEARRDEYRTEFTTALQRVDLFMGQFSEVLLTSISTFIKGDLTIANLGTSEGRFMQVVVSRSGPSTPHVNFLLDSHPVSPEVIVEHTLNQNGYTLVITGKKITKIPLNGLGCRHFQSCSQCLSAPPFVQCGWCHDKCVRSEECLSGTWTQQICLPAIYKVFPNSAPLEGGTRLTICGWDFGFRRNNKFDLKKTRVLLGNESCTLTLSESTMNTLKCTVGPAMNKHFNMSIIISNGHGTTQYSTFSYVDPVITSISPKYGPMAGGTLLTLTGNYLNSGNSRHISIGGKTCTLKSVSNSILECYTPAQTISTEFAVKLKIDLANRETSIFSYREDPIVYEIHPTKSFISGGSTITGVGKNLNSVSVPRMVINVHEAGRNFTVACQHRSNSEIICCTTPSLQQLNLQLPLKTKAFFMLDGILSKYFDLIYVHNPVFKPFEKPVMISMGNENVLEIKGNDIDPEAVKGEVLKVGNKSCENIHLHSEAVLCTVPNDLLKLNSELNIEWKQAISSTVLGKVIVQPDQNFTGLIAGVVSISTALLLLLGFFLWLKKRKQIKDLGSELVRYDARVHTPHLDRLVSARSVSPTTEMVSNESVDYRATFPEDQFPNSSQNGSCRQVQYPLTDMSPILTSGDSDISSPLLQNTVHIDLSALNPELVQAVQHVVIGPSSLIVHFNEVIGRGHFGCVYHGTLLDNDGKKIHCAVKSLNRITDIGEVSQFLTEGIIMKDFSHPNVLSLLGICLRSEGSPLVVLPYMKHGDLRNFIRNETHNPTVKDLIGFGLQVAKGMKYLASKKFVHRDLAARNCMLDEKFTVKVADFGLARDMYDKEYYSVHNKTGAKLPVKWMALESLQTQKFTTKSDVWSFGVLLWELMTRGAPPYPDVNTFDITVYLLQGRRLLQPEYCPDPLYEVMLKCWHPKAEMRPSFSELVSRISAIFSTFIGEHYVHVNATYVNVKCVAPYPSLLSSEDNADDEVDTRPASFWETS
Proto-oncogene tyrosine-protein kinase Src, sequence (P12931 2-536 limits assumed): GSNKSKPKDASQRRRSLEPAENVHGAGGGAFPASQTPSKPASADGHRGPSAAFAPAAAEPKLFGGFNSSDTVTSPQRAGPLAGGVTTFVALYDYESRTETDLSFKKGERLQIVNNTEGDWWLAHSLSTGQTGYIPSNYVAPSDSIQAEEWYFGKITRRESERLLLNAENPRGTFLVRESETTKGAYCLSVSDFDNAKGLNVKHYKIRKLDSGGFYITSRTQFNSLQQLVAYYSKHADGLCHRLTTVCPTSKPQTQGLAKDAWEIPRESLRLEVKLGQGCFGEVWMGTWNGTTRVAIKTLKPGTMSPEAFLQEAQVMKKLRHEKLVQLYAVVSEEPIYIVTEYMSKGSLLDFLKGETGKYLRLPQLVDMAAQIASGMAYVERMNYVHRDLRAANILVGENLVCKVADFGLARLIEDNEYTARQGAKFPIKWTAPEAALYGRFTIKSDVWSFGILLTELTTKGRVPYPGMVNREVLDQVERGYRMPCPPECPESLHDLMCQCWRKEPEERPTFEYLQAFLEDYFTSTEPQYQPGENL

Row | Structure (SMILES) | IC50 [1] [µM] | IC50 [2] [µM] | IC50 [3] [µM] | growth, % of control at 10 µM [4] [%] | growth, % of control at 10 µM [5] [%] | growth, % of control at 10 µM [6] [%]
1 | O=C(NCCc1cccc(Cl)c1)C(=O)c1c[nH]c2ccccc12 | > 100 | > 100 | – | – | – | –
2 | O=C(NNC(=O)c1ccccc1)C(=O)c1c[nH]c2ccccc12 | > 100 | > 100 | – | – | – | –
3 | Cc1ccc(C)n1-c1ccc(C(=O)NNC(=O)C(=O)c2c[nH]c3ccccc23)cc1 | 16 | 4.9 | 3.6 | – | – | –
4 | COCCc1ccc(OCc2cccc(-c3ccc(C(=O)NNC(=O)C(=O)c4c[nH]c5ccccc45)cc3)c2)cc1 | 8.8 | 0.68 | 0.38 | – | – | –
5 | Cc1nc(-c2ccc(C(=O)NNC(=O)C(=O)c3c[nH]c4ccccc34)cc2)no1 | 95 | 12 | 22 | – | – | –
6 | Cc1cc(C(C)(C)C)ccc1OCc1cccc(-c2ccc(C(=O)NNC(=O)C(=O)c3c[nH]c4ccccc34)cc2)c1 | 4.1 | 0.67 | 0.52 | 7.38 | -7.7 | -9.59
7 | O=C(NNC(=O)c1ccc([N+](=O)[O-])cc1)C(=O)c1c[nH]c2ccccc12 | 69 | > 100 | – | – | – | –
8 | O=C(NNC(=O)c1ccc(Cl)cc1)C(=O)c1c[nH]c2ccccc12 | 48 | 16 | – | – | – | –
9 | O=C(NNc1ccc(Br)cc1)C(=O)c1c[nH]c2ccccc12 | > 100 | > 100 | – | – | – | –
10 | O=C(NNC(=O)c1ccc(-c2ccccc2COc2cccc(C(F)(F)F)c2)cc1)C(=O)c1c[nH]c2ccccc12 | 5.2 | 0.81 | 0.62 | – | – | –
11 | Cc1ccc(C(=O)NNC(=O)C(=O)c2c[nH]c3ccccc23)cc1 | 95 | 82 | – | – | – | –
12 | COc1ccc(C(=O)NNC(=O)C(=O)c2c[nH]c3ccccc23)cc1 | 96 | 54 | – | – | – | –
13 | CC(C)(C)c1ccc(C(=O)NNC(=O)C(=O)c2c[nH]c3ccccc23)cc1 | 36 | 4.4 | 5.9 | – | – | –
14 | O=C(NNC(=O)c1ccccc1F)C(=O)c1c[nH]c2ccccc12 | 91 | 91 | 96 | – | – | –
15 | O=C(NCc1ccc(Cl)cc1)C(=O)c1c[nH]c2ccccc12 | > 100 | > 100 | – | – | – | –
16 | O=C(NNC(=O)c1ccc(I)cc1)C(=O)c1c[nH]c2ccccc12 | 14 | 4 | 4.5 | – | – | –
17 | O=C(NNC(=O)c1ccc(C(F)(F)F)cc1)C(=O)c1c[nH]c2ccccc12 | 49 | 4.1 | 1.3 | – | – | –
18 | O=C(NCCc1ccc(Cl)cc1)C(=O)c1c[nH]c2ccccc12 | > 100 | > 100 | – | – | – | –
19 | O=C(NNC(=O)c1ccc(-c2ccccc2OCc2ccc(F)cc2)cc1)C(=O)c1c[nH]c2ccccc12 | 13 | 4.9 | 1.9 | – | – | –
20 | O=C(NNC(=O)c1ccc(-c2cccc(COc3cccc(C(F)(F)F)c3)c2)cc1)C(=O)c1c[nH]c2ccccc12 | 7.6 | 0.99 | 0.72 | – | – | –
21 | O=C(NNc1ccc(I)cc1)C(=O)c1c[nH]c2ccccc12 | > 100 | > 100 | – | – | – | –
22 | CS(=O)(=O)NCc1cccc(-c2ccc(C(=O)NNC(=O)C(=O)c3c[nH]c4ccccc34)cc2)c1 | 27 | 3.3 | 2.8 | – | – | –
23 | O=C(NNc1ccc(Cl)cc1)C(=O)c1c[nH]c2ccccc12 | > 100 | > 100 | – | – | – | –
24 | O=C(NCc1ccccc1)C(=O)c1c[nH]c2ccccc12 | > 100 | > 100 | – | – | – | –
25 | O=C(NCc1cccc(Cl)c1)C(=O)c1c[nH]c2ccccc12 | > 100 | > 100 | – | – | – | –
26 | Cc1cncc(Oc2ccc(C(=O)NNC(=O)C(=O)c3c[nH]c4ccccc34)cc2)n1 | > 100 | 31 | 40 | – | – | –
27 | Cc1ccc(CNC(=O)C(=O)c2c[nH]c3ccccc23)cc1 | > 100 | 63 | – | – | – | –
28 | COc1ccc(CCNC(=O)C(=O)c2c[nH]c3ccccc23)cc1OC | > 100 | > 100 | – | – | – | –
29 | O=C(NNc1ccccc1)C(=O)c1c[nH]c2ccccc12 | > 100 | > 100 | – | – | – | –
30 | Cc1ccc(CCNC(=O)C(=O)c2c[nH]c3ccccc23)cc1 | > 100 | 52 | – | – | – | –
